From ChEMBL document CHEMBL4138150, “Quinoline derivatives bearing pyrazole moiety: Synthesis and biological evaluation as possible antibacterial and antifungal agents” (2018)
In brackets after ≈: the same amount, converted by molar mass.

Columns and labels:
Format in all cases: functional
Aspergillus clavatus [1] = assay: Antimicrobial activity against Aspergillus clavatus RCMB 02593 after 72 hrs by macro-tube dilution technique; conditions: RCMB 02593, 72 h
How it was run: (§1)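 Twofold macro-tube dilution following NCCLS guidance, run in malt extract broth. 10 mg compound in 2.0 mL DMSO in tube 1 was serially diluted 1:1 through tube 14 into 1.0 mL broth; tube 15 was the control. Culture was suspended to turbidity in 5.0 mL broth, 0.2 mL was diluted into 40 mL, and 1.0 mL was added per tube. Incubation was 72 h at 30 °C. MIC was the lowest concentration with no growth.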

Shigella flexneri [2] = assay: Antimicrobial activity against Shigella flexneri RCMB 0100542 after overnight incubation by macro-tube dilution technique
How it was run: (§2)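 Macro-tube twofold dilution following NCCLS guidance, run in nutrient broth. The first tube held 10 mg compound in 2.0 mL DMSO and was serially halved 1:1 into 1.0 mL broth through tube 14; tube 15 was the control. The inoculum was suspended to turbidity in 5.0 mL broth, 0.2 mL was diluted into 40 mL, and 1.0 mL was added per tube. Tubes were incubated overnight at 37 °C. MIC was the lowest concentration with no growth.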

Staphylococcus aureus [3] = assay: Antimicrobial activity against Staphylococcus aureus RCMB 010027 after overnight incubation by macro-tube dilution technique; how it was run: as §2
Proteus vulgaris [4] = assay: Antimicrobial activity against Proteus vulgaris RCMB 010085 after overnight incubation by macro-tube dilution technique; how it was run: as §2
Klebsiella pneumoniae [5] = assay: Antimicrobial activity against Klebsiella pneumoniae RCMB 010093 assessed as diameter of zone inhibition at 5 mg/ml after 24 hrs by agar well diffusion assay; conditions: RCMB 010093, 24 h, read-out: DIZ
How it was run: (§3)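 Agar well diffusion: 100 µL of 1 x10^8 CFU/mL bacteria was spread on nutrient agar. 10 mm wells received 100 µL of compound at 5 mg/mL in DMSO, or ampicillin or gentamycin standards at 1 mg/mL. DMSO served as negative control. Plates were incubated 24 h at 37 °C. Inhibition zone diameter (mm) was measured as the mean of triplicates.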

Aspergillus fumigatus [6] = assay: Antimicrobial activity against Aspergillus fumigatus RCMB 02564 after 72 hrs by macro-tube dilution technique; conditions: RCMB 02564, 72 h; how it was run: as §1
Aspergillus clavatus [7] = assay: Antimicrobial activity against Aspergillus clavatus RCMB 02593 assessed as diameter of zone inhibition at 5 mg/ml after 72 hrs by agar well diffusion assay; conditions: RCMB 02593, 72 h, read-out: DIZ
How it was run: (§4)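 Fungi (1 x10^6 CFU/mL, 100 µL) were spread on Sabouraud dextrose agar. 10 mm wells were loaded with 100 µL of test solution at 5 mg/mL in DMSO, or amphotericin B standard at 1 mg/mL. A DMSO negative control was included. Plates were incubated 72 h at 28 °C. Inhibition zone diameter (mm) was recorded as the average of triplicate runs.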

Aspergillus fumigatus [8] = assay: Antimicrobial activity against Aspergillus fumigatus RCMB 02564 assessed as diameter of zone inhibition at 5 mg/ml after 72 hrs by agar well diffusion assay; conditions: RCMB 02564, 72 h, read-out: DIZ; how it was run: as §4
Bacillus subtilis [9] = assay: Antimicrobial activity against Bacillus subtilis RCMB 010063 assessed as diameter of zone inhibition at 5 mg/ml after 24 hrs by agar well diffusion assay; conditions: RCMB 010063, 24 h, read-out: DIZ; how it was run: as §3
Staphylococcus aureus [10] = assay: Antimicrobial activity against Staphylococcus aureus RCMB 010027 assessed as diameter of zone inhibition at 5 mg/ml after 24 hrs by agar well diffusion assay; conditions: RCMB 010027, 24 h, read-out: DIZ; how it was run: as §3
Klebsiella pneumoniae [11] = assay: Antimicrobial activity against Klebsiella pneumoniae RCMB 010093 after overnight incubation by macro-tube dilution technique; how it was run: as §2
[12] = test system: Staphylococcus epidermidis; assay: Antimicrobial activity against Staphylococcus epidermidis RCMB 010024 after overnight incubation by macro-tube dilution technique; how it was run: as §2
Candida albicans [13] = assay: Antimicrobial activity against Candida albicans RCMB 05035 after 72 hrs by macro-tube dilution technique; conditions: RCMB 05035, 72 h; how it was run: as §1
Proteus vulgaris [14] = assay: Antimicrobial activity against Proteus vulgaris RCMB 010085 assessed as diameter of zone inhibition at 5 mg/ml after 24 hrs by agar well diffusion assay; conditions: RCMB 010085, 24 h, read-out: DIZ; how it was run: as §3
Bacillus subtilis [15] = assay: Antimicrobial activity against Bacillus subtilis RCMB 010063 after overnight incubation by macro-tube dilution technique; how it was run: as §2
Candida albicans [16] = assay: Antimicrobial activity against Candida albicans RCMB 05035 assessed as diameter of zone inhibition at 5 mg/ml after 72 hrs by agar well diffusion assay; conditions: RCMB 05035, 72 h, read-out: DIZ; how it was run: as §4
[17] = test system: Staphylococcus epidermidis; assay: Antimicrobial activity against Staphylococcus epidermidis RCMB 010024 assessed as diameter of zone inhibition at 5 mg/ml after 24 hrs by agar well diffusion assay; conditions: RCMB 010024, 24 h, read-out: DIZ; how it was run: as §3
Shigella flexneri [18] = assay: Antimicrobial activity against Shigella flexneri RCMB 0100542 assessed as diameter of zone inhibition at 5 mg/ml after 24 hrs by agar well diffusion assay; conditions: RCMB 0100542, 24 h, read-out: DIZ; how it was run: as §3
Proteus vulgaris [19] = assay: Potency index, ratio of Gentamycin IC50 to compound IC50 for Proteus vulgaris RCMB 010085

Row | Structure (SMILES) | MIC (Aspergillus clavatus [1]) [µg/mL] | MIC (Shigella flexneri [2]) [µg/mL] | MIC (Staphylococcus aureus [3]) [µg/mL] | MIC (Proteus vulgaris [4]) [µg/mL] | zone of inhibition at 5000 µg/mL (Klebsiella pneumoniae [5]) [mm] | MIC (Aspergillus fumigatus [6]) [µg/mL] | zone of inhibition at 5000 µg/mL (Aspergillus clavatus [7]) [mm] | zone of inhibition at 5000 µg/mL (Aspergillus fumigatus [8]) [mm] | zone of inhibition at 5000 µg/mL (Bacillus subtilis [9]) [mm] | zone of inhibition at 5000 µg/mL (Staphylococcus aureus [10]) [mm] | MIC (Klebsiella pneumoniae [11]) [µg/mL] | MIC [12] [µg/mL] | MIC (Candida albicans [13]) [µg/mL] | zone of inhibition at 5000 µg/mL (Proteus vulgaris [14]) [mm] | MIC (Bacillus subtilis [15]) [µg/mL] | zone of inhibition at 5000 µg/mL (Candida albicans [16]) [mm] | zone of inhibition at 5000 µg/mL [17] [mm] | zone of inhibition at 5000 µg/mL (Shigella flexneri [18]) [mm] | Ratio (Proteus vulgaris [19])
1 | CCOC(=O)c1c(C)nn(-c2ccc3ccccc3n2)c1N | 3.9 (≈ 13.2 µM) | 15.6 (≈ 52.7 µM) | 1.95 (≈ 6.58 µM) | 125 (≈ 422 µM) | 15.9 | 31.2 (≈ 105 µM) | 18.6 | 16.3 | 20.2 | 20.3 | 31.2 (≈ 105 µM) | 15.6 (≈ 52.7 µM) | 1.95 (≈ 6.58 µM) | 13.6 | 1.95 (≈ 6.58 µM) | 19.8 | 17.3 | 16.8 | –
2 | C(=N\Nc1ccc2ccccc2n1)/c1cn(-c2ccccc2)nc1-c1ccccc1 | 15.6 (≈ 40.1 µM) | 7.81 (≈ 20.1 µM) | 3.9 (≈ 10 µM) | 7.81 (≈ 20.1 µM) | 21.2 | 7.81 (≈ 20.1 µM) | 18.4 | 17.5 | 23.2 | 22.2 | 3.9 (≈ 10 µM) | 3.9 (≈ 10 µM) | 7.81 (≈ 20.1 µM) | 20.2 | 1.97 (≈ 5.06 µM) | 19.6 | 23.4 | 20.1 | –
3 | COc1ccc(C2CC(c3ccc(Oc4ccc5ccccc5n4)cc3)=NN2)cc1 (centres undefined) | – | – | – | – | 16.2 | – | 14.2 | 13.5 | 13.7 | 13.1 | – | – | – | 14.3 | – | 12.1 | 14.6 | 14.3 | –
4 | COc1ccc(C(=O)/C=C/c2ccc(Oc3ccc4ccccc4n3)cc2)cc1 | – | – | – | – | 7.2 | – | 11.5 | 10.7 | 0 | 8.7 | – | – | – | 0 | – | 0 | 10.6 | 0 | –
5 | CCOC(=O)c1c(SC)nn(-c2ccc3ccccc3n2)c1N | 7.81 (≈ 23.8 µM) | – | – | – | 0 | 7.81 (≈ 23.8 µM) | 19.3 | 18.7 | 19.8 | 15.8 | – | – | 1.95 (≈ 5.94 µM) | 0 | – | 20.3 | 17.8 | 0 | –
6 | Clc1ccccc1C1CC(c2ccc(Oc3ccc4ccccc4n3)cc2)=NN1 (centres undefined) | 15.6 (≈ 39.1 µM) | 1.95 (≈ 4.88 µM) | 0.97 (≈ 2.43 µM) | 0.97 (≈ 2.43 µM) | 22.8 | 7.81 (≈ 19.5 µM) | 17.5 | 21.4 | 24.2 | 23.9 | 1.95 (≈ 4.88 µM) | 0.97 (≈ 2.43 µM) | 1.95 (≈ 4.88 µM) | 23.6 | 1.95 (≈ 4.88 µM) | 18.5 | 25.3 | 23.6 | 2
7 | COc1ccc(C2=NNC(c3ccc(Oc4ccc5ccccc5n4)cc3)C2)cc1 (centres undefined) | – | – | – | – | 0 | – | 12.8 | 15.6 | 19.4 | 16.2 | – | – | – | 16.2 | – | 11.6 | 18.6 | 15.4 | –
